Calls of active or inactive are those of the source. The rule behind the calls is not given here.
Tests used:
Staphylococcus aureus [1] = assay: Antibacterial activity against fluoroquinolone resistant Staphylococcus aureus USA300 JE2 assessed as zone of inhibition at 10 mmol after 24 hrs Kirby-Bauer disc diffusion method; type: functional
Method in brief: (§1)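 Compounds dissolved in CHCl3 as 1 mmol or 10 mmol solutions; 20 µL loaded per sterile 6 mm paper disc and dried 30 min at 37 °C; 7 discs per concentration. Single colony grown in Mueller-Hinton broth with aeration for 6 h at 37 °C, diluted in PBS to 0.5 McFarland, then swabbed in three directions onto Mueller-Hinton agar. Discs applied; incubated 24 h at 37 °C.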

Staphylococcus aureus [2] = assay: Antibacterial activity against fluoroquinolone sensitive Staphylococcus aureus SH1000 assessed as zone of inhibition at 1 mmol after 24 hrs Kirby-Bauer disc diffusion method; type: functional; method in brief: as §1
Staphylococcus aureus [3] = assay: Antibacterial activity against fluoroquinolone sensitive Staphylococcus aureus SH1000 assessed as zone of inhibition at 10 mmol after 24 hrs Kirby-Bauer disc diffusion method; type: functional
Method in brief: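 Discs: 6 mm autoclaved paper discs each loaded with 20 μL of compound in CHCl3 (1 or 10 mmol solutions), dried 30 min at 37 °C; 7 discs per compound per level. Inoculum: single colony grown 6 h at 37 °C with aeration in Mueller-Hinton broth, diluted with PBS to 0.5 McFarland, swabbed three directions onto Mueller-Hinton agar. Plates incubated 24 h at 37 °C.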

Staphylococcus aureus [4] = assay: Antibacterial activity against fluoroquinolone resistant Staphylococcus aureus USA300 JE2 assessed as zone of inhibition at 1 mmol after 24 hrs Kirby-Bauer disc diffusion method; type: functional; method in brief: as §1
Staphylococcus aureus [5] = assay: Antibacterial activity against fluoroquinolone resistant Staphylococcus aureus USA300 JE2 at 32 mmol after 24 hrs Kirby-Bauer disc diffusion method; type: functional, organism-based
Staphylococcus aureus [6] = assay: Antibacterial activity against fluoroquinolone sensitive Staphylococcus aureus SH1000 at 32 mmol after 24 hrs Kirby-Bauer disc diffusion method; type: functional, organism-based

Compound	inhibition zone (IZ) (Staphylococcus aureus [1])	inhibition zone (IZ) (Staphylococcus aureus [2])	inhibition zone (IZ) (Staphylococcus aureus [3])	inhibition zone (IZ) (Staphylococcus aureus [4])	Activity (Staphylococcus aureus [5])	Activity (Staphylococcus aureus [6])
CCn1c(=O)cc(C)c2cc3c(C)cc(=O)n4c3c(c21)OC4	2.9 cm	0 cm	1.8 cm	1.4 cm		
CCOc1cc(C)c2cc3c(C)cc(=O)n4c3c(c2n1)OCC4	1 cm	0 cm	0 cm	0 cm		
CCn1c(=O)cc(C)c2cc3c(C)cc(=O)n4c3c(c21)OCCC4	2.7 cm	0 cm	2.3 cm	0 cm		
O=C(O)c1cn(C2CC2)c2cc(N3CCNCC3)c(F)cc2c1=O [CIPROFLOXACIN]	1.2 cm	1.8 cm	3.1 cm	0 cm		
CCOc1cc(C)c2cc3c(C)cc(=O)n4c3c(c2n1)OCCC4	0 cm	0 cm	0 cm	0 cm		
CCn1c(=O)cc(C)c2cc3c(C)cc(=O)n4c3c(c21)OCC4	3.2 cm	0 cm	2.2 cm	1.8 cm		
CCOc1cc(C)c2cc3c(C)cc(=O)n4c3c(c2n1)OC4	0 cm	0 cm	0 cm	0 cm	inactive	inactive

From ChEMBL document CHEMBL4373659, “Synthetic studies on the reverse antibiotic natural products, the nybomycins” (2019)
